Bioassay records (PubChem BioAssay)
CHRM5 agonist: human M5 muscarinic receptor agonists, primary screen, CHO-K1 cells, Fluo-8 calcium fluorescence; CHO-K1 hM5 cells; 0% DMSO wells, 100% maximal acetylcholine response; activation, % at 3 µM; 360,000 compounds, 0.19% hits; AID 624037, 2012;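 active = activation above the run's mean over test compounds plus 3 SD, cut at about 23% in these data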;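 note: signal is peak over basal fluorescence ratio across the kinetic read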
Target sequence (P08912 whole entry, looked up): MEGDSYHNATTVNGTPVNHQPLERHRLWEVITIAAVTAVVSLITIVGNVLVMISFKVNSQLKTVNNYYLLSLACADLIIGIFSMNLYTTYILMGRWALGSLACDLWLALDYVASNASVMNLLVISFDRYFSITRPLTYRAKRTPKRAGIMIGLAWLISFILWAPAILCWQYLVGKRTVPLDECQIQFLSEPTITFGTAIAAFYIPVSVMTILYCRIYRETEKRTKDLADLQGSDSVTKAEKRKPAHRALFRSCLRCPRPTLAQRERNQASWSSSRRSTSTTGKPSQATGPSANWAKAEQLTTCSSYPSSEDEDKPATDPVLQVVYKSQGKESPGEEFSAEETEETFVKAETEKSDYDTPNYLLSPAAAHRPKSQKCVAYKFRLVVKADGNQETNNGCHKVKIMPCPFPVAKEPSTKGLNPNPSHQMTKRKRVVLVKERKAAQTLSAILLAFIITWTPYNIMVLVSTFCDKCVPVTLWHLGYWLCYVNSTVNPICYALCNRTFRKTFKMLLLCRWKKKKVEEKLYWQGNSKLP
CHRM4 agonist: human M4 muscarinic receptor agonists, primary screen, CHO-K1 cells, Fluo-8 calcium fluorescence. Muscarinic acetylcholine receptor M4 (Homo sapiens), P08173. CHO-K1 hM4/Gqi5; vehicle 0%, full acetylcholine response 100%. activation, % at 3 µM. 360,000 compounds, 0.14% hits. AID 624127, 2012;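 active = activation above the run mean over all test wells plus 3 SD, cut at about 32% in these data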;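 note: peak over basal fluorescence ratio per well then scaled between controls; 0% = DMSO wells and 100% = acetylcholine at EC100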
CHRM4 antagonist: human M4 muscarinic receptor antagonists, primary screen, CHO cells, Fluo-8 calcium fluorescence; Muscarinic acetylcholine receptor M4 (Homo sapiens), P08173; CHO-hM4 cells, ACh EC80; inhibition, % at 3 µM; 360,000 compounds, 0.73% hits; AID 624125, 2012;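 active = inhibition above its plate's cutoff, the mean inhibition of sample wells plus 3 SD, cut at about 27% in these data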;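 note: 0% = acetylcholine EC80 with DMSO and 100% = DMSO without agonist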
CHRM5 PAM: human M5 muscarinic receptor positive allosteric modulators, primary screen, CHO-K1 cells, Fluo-8 calcium fluorescence. Muscarinic acetylcholine receptor M5 (Homo sapiens), P08912. CHO-K1 hM5, ACh EC20 PAM; 0% = ACh EC20, 100% = ACh EC100. activation, % at 3 µM. 360,000 compounds, 0.3% hits;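 active = activation above the run cutoff, the mean activation of all test compounds plus 3 SD, cut at about 18% in these data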
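System: CHO-K1 cell line with stable human muscarinic M5 receptor expression | Also added: EC20 acetylcholine as agonist stimulus | Compound: One concentration, 3 µM final (nominal) | Timing: Fluo-8 loading 80 min at 37 °C plus 30 min room temperature | Measured by: Fluo-8 calcium dye fluorescence, kinetic read | Read-out basis: % activation, ACh-normalized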
M4 PAM: human M4 muscarinic receptor positive allosteric modulators, primary screen, CHO-K1 cells, Fluo-8 calcium fluorescence | Muscarinic acetylcholine receptor M4 (Homo sapiens), P08173 | CHO-K1 hM4/Gqi5, ACh EC20; 0% = ACh EC20, 100% = maximal ACh | activation, % at 3 µM | 360,000 compounds, 0.4% hits | AID 624126, 2012;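 active = activation above its plate's cutoff, the mean activation of sample wells plus 3 SD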
CHRM5 antagonist: human M5 muscarinic receptor antagonists, primary screen, CHO cells, Fluo-8 calcium fluorescence; Muscarinic acetylcholine receptor M5 (Homo sapiens), P08912; CHO-hM5 cells, ACh EC80; inhibition, % at 3 µM; 360,000 compounds, 0.59% hits;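 active = inhibition above a per-plate cutoff, the mean of that plate's test compounds plus 3 SD, cut at about 27% in these data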;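 note: 0% = acetylcholine EC80 with DMSO and 100% = DMSO without agonist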
* = called active by the depositor. Rows were chosen to be rich in hits. Some 1.8% of all compounds tested hit in one or more screens of this group.

SMILES	CHRM5 agonist	CHRM4 agonist	CHRM4 antagonist	CHRM5 PAM	M4 PAM	CHRM5 antagonist
O=C(Cn1nnc(-c2ccc(CN3CCOCC3)cc2)n1)N(c1ccccc1)c1ccccc1	1	1	5	23*	7	2
CCCC(=O)Nc1cccc(-c2nc3ccccc3c(=O)o2)c1	-1	-1	6	10	25*	0
COC(=O)c1cnc(NC(=O)C2(C)CCN2C(=O)C(C)C)s1 (configuration not stated)	2	0	0	2	3	2
COc1ccc(CNC(=O)c2cccc3c(-c4cnn(C)c4)coc23)cc1OC	8	15	-14	-12	-3	5
Cc1ccc(S(=O)(=O)N2CCN(C(=O)c3sccc3-c3ccccc3)CC2)cc1	-6	6	2	-12	-7	30*
O=[N+]([O-])c1cccc(COc2ccc(CN3CCCC3)cc2)c1	-4	2	28*	-13	-13	6
O=C(NC(NC(=S)Nc1ccc(Cl)cc1)C(Cl)(Cl)Cl)c1ccco1 (configuration not stated)	9	12	0	-16	-1	20
Cc1nnc(SCCn2c(N3CCC(C)CC3)nc3c2c(=O)[nH]c(=O)n3C)s1	2	2	-7	3	10	-9
O=S(=O)(Nc1cccc2cccnc12)c1ccccc1	-2	2	42*	1	-9	15
Cc1ccc(NC(=O)C(NS(=O)(=O)c2cccc3nsnc23)C(C)C)nc1 (configuration not stated)	-2	1	-16	-1	8	-8
CCSc1ccc(-c2nn(-c3ccccc3)cc2/C=C(/C#N)C(=O)NC)cc1	-1	1	8	-3	-4	-6
COc1ccc(N2C(=O)CSC23C(=O)N2c4c(cccc43)C(C)=CC2(C)C)cc1 (configuration not stated)	-5	-2	4	4	-8	-3
COC(=O)[C@@]12C[C@@H](CC(=O)NCCCCc3ccccc3)C(=O)N(Cc3cccc4ccccc34)C1=CCC(C)(C)C2	2	2	-19	11	10	-14
CCOc1ccc(OCC(=O)N2CCOCC2)cc1	-2	0	5	-5	1	2
CCN(CC)c1ccc(C2C(C(=O)OCCOC(C)C)=C(C)NC3=C2C(=O)CCC3)cc1 (configuration not stated)	-7	1	33*	-21	-20	25
COc1ccc(COc2ccccc2C(=O)NCc2ccccc2)cc1F	4	14	19	-19	-15	28*
Cc1cccc(-n2ncc3c(N4CCCC4)ncnc32)c1	1	6	-3	-4	23*	1
CN(CCc1ccccc1)C(CCc1ccccc1)C(=O)Nc1ccc2c(c1)OCCO2 (configuration not stated)	0	-1	8	-4	-6	4
CC(C)C(NC(=O)OCc1ccccc1)C(=O)NC1CCCCC1 (configuration not stated)	1	2	3	2	31*	9
Cc1cc(-n2cccn2)ccc1CN1CCN(CC(C)C)C(CCO)C1 (configuration not stated)	-18	0	55*	-4	-41	-5
COc1ccc(S(=O)(=O)N(CC(=O)NCCC(C)C)c2ccccc2)cc1OC	-3	3	-18	12	25*	-8
CC(=C/c1ccc(C(C)C)cc1)/C=N/NC(=O)Cn1nnnc1N	-15	0	-9	-12	-1	30*
CCCCn1c(N)c(N(CCC(C)C)C(=O)C2CC(=O)N(Cc3ccc(C)cc3)C2)c(=O)[nH]c1=O (configuration not stated)	1	1	-11	3	28*	3
CCn1c(C)c(C(C)=O)c(N2CCCC2)nc1=S	-8	0	37*	1	-27	0
CC(C)[N+](C)(C)CC#CC(O)(c1ccccc1)c1ccccc1	-18	1	99*	-32	-60	100*
SMILES	CHRM5 agonist	CHRM4 agonist	CHRM4 antagonist	CHRM5 PAM	M4 PAM	CHRM5 antagonist
c1ccc(Nc2nc(N3CCNCC3)nc(N3CCOCC3)n2)cc1	-1	1	-9	-6	5	5
CCC(=O)N[C@H]1C=C[C@H](CC(=O)OC)O[C@@H]1CO	2	0	8	6	-1	-4
CC(C)(C)c1ccc(OCCOc2ccc(C(C)(C)C)cc2NC=O)c(NC=O)c1	1	19	31*	-21	-15	28*
CN1CCN(NC(=O)c2ccc(Cl)cc2Cl)CC1	-3	1	-1	-4	-4	5
Cc1cc(NC2CCCCC2)nc(NCc2ccccc2)n1	6	23	26	-19	-13	30*
CCCC(=O)Nc1ccc2c(c1)nc1n2CCOC1	3	1	3	5	31*	-10
CCOC(=O)N1CCN(CC(=O)N2c3ccccc3Sc3ccccc32)CC1	14	4	-16	1	2	1
CC(C)(C)n1nnnc1C(c1cccs1)N(Cc1cccnc1)Cc1ccco1 (configuration not stated)	-16	-2	26	-48	-17	70*
Cc1ccc2c(c1)N(S(=O)(=O)c1ccc(F)cc1)C(C(C)(C)C)CO2 (configuration not stated)	-5	-2	21	-10	-14	-5
COc1cc(OC)cc(C2=Cc3ccccc3C(CC(C)=O)N2c2ccc(C#CCCO)cc2)c1 (configuration not stated)	2	1	1	-3	-4	-8
CCCS(=O)(=O)NC(=O)C1(C)CCCN(C(=O)c2cc(OC)c(OC)c(OC)c2)C1 (configuration not stated)	1	1	1	-1	2	5
CCNC(=O)c1ccc(CSc2nc3ccccc3s2)cc1	-1	16	-3	-12	-8	34*
CC(C)c1cc(Cn2c3ccccc3c(=O)n2C(C)Cn2cc(CCc3ccccc3)nn2)on1 (configuration not stated)	1	3	-1	3	-4	-1
COc1ccc(/C=N/OCC(=O)Nc2ccc3c(c2)OCO3)c(OC)c1	3	5	38*	0	-11	5
COc1cccc2cc(C(=O)NCc3ccccn3)c(=O)oc12	-2	2	-1	1	22*	-2
Cc1ccccc1CNC(=O)c1ccc2nc([C@@H]3O[C@H](CO)[C@H](O)[C@H](O)[C@H]3O)[nH]c2c1	1	0	2	-6	-6	0
